A short description of test [1]: Inhibition of metalloenzyme Ribonucleoside diphosphate reductase. Set-up: concentration or dose not given beside the values. Particulars: concentration not given here. The essentials:
(§1)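 RdR from excised subcutaneous sarcoma 180 tumors in male B6D2F3 mice; chelators supplied in DMF. Enzyme-started at 37 °C, stopped by boiling at 0, 10, 20 min. Cytidine/deoxycytidine separated by cellulose TLC, radioactivity scanned. Protein by BSA-standard method.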

A short description of test [2]: (§2) Activity against metalloenzyme Ribonucleoside diphosphate reductase was evaluated from a subcutaneously growing murine tumor (sarcoma 180) implanted in B6D2F3 male mice at 0.01 conc. The essentials:
as §1

Test [3] is described as follows: (§3) Activity against metalloenzyme Ribonucleoside diphosphate reductase was evaluated from a subcutaneously growing murine tumor (sarcoma 180) implanted in B6D2F3 male mice at 0.1 conc. The essentials: as §1
Test [4] can be described thus: Activity against metalloenzyme Ribonucleoside diphosphate reductase was evaluated from a subcutaneously growing murine tumor (sarcoma 180) implanted in B6D2F3 male mice at 1.0 conc. The essentials: as §1
The nature of test [5]: as §2. The essentials:
as §1
This is another data set of the same source.

Test [6] can be described thus: (§4) Activity against metalloenzyme Ribonucleoside diphosphate reductase was evaluated from a subcutaneously growing murine tumor (sarcoma 180) implanted in B6D2F3 male mice, in reference to hydroxy-urea at 0.1 conc.
A short description of test [7]: as §3. In short, it runs like this: as §1
This is another data set of the same source.

A short description of test [8]: as §4. The source holds these as a separate data set.
Test [9] can be described thus: Activity against metalloenzyme Ribonucleoside diphosphate reductase was evaluated from a subcutaneously growing murine tumor (sarcoma 180) implanted in B6D2F3 male mice at 0.0002 conc. The essentials:
as §1

Test [10] in a line: Activity against metalloenzyme Ribonucleoside diphosphate reductase was evaluated from a subcutaneously growing murine tumor (sarcoma 180) implanted in B6D2F3 male mice at 0.002 conc. In short, it runs like this:
as §1

Test [11] in a line: Activity against metalloenzyme Ribonucleoside diphosphate reductase was evaluated from a subcutaneously growing murine tumor (sarcoma 180) implanted in B6D2F3 male mice at 0.02 conc. In short, it runs like this: as §1
The nature of test [12]: Activity against metalloenzyme Ribonucleoside diphosphate reductase was evaluated from a subcutaneously growing murine tumor (sarcoma 180) implanted in B6D2F3 male mice at 0.00033 conc. The essentials:
as §1

Test [13] can be described thus: Activity against metalloenzyme Ribonucleoside diphosphate reductase was evaluated from a subcutaneously growing murine tumor (sarcoma 180) implanted in B6D2F3 male mice at 0.0033 conc. In short, it runs like this: as §1
Test [14] in a line: Activity against metalloenzyme Ribonucleoside diphosphate reductase was evaluated from a subcutaneously growing murine tumor (sarcoma 180) implanted in B6D2F3 male mice at 0.033 conc. The essentials: as §1
A short description of test [15]: Activity against metalloenzyme Ribonucleoside diphosphate reductase was evaluated from a subcutaneously growing murine tumor (sarcoma 180) implanted in B6D2F3 male mice at 0.027 conc. In short, it runs like this: as §1
Test [16] in a line: Activity against metalloenzyme Ribonucleoside diphosphate reductase was evaluated from a subcutaneously growing murine tumor (sarcoma 180) implanted in B6D2F3 male mice, in reference to hydroxy-urea at 0.033 conc.
A short description of test [17]: Activity against metalloenzyme Ribonucleoside diphosphate reductase was evaluated from a subcutaneously growing murine tumor (sarcoma 180) implanted in B6D2F3 male mice, in reference to hydroxy-urea at 0.007 conc.

Broadly, the inhibition is the drop in the measured response relative to a control, in per cent.

Consider “Copper(II) Chelate of 1-[Pyridoxylidene]-2-[3',5'-chloro-2'-pyridyl]hydrazine Sulfate”, for which the inhibition in test [1] came out at 81%; in [2] it was 37%; in test [3], 83%; in test [4], 85%.

For “1:2 Copper(II):1-[5'-Bromosalicylidene]-2-[N-(ethoxy-carbonylmethyl)isonicotinoyl]hydrazine Sulfate Complex”, the inhibition in test [5] was found to be 35%; in [1], 72%; in [3] it was 64%; in test [4], 71%.

As to `Cc1c(O)c(/C=N/NC(=O)c2cc[n+](C)cc2)c(CO)c[n+]1C`, the inhibition in test [5] is 0%.

On to `Cc1c(O)c(/C=N/N=c2\ccccn2C)c(CO)c[n+]1C`, for which the inhibition in test [5] amounted to 0%; in test [1], 81%.

`COc1ccc(COC(=O)N/N=C/c2c(CO)cnc(C)c2O)cc1` showed an inhibition in [5] of 0%.

Take `CC(=O)OCc1cnc(C)c(OC(C)=O)c1/C=N/Nc1ncccn1`: the inhibition came out at 24% in [5]; 37% in test [6]; 73% in test [1]; 43% in test [7]; 79% in [4].

In turn, `Oc1ccc(Br)cc1/C=N/Nc1ccccn1` had an inhibition in [5] of 0%.

As for `CCOC(=O)C[n+]1ccc(C(=O)N/N=C/c2cc(Br)ccc2O)cc1`, the inhibition in test [5] stood at 0%; in test [1], 81%.

In the case of `Cc1ncc(CO)c(/C=N/Nc2ncccn2)c1O`, the inhibition in test [1] and in test [4] was 78% throughout.

“Copper(II) Chelate of 1-[Pyridoxylidene]-2-[5'-chloro-2'-pyridyl]hydrazine Sulfate”: the inhibition in [1] was 81%; in [2], 27%; in test [3], 65%; in [4], 82%.

In test [2], `Cc1ncc(CO)c(/C=N/CC/N=C/c2c(CO)cnc(C)c2O)c1O` returned an inhibition of 0%.

On to `CC(=O)OCc1cnc(C)c(OC(C)=O)c1/C=N/Nc1ccccn1`, for which the inhibition in test [6] turned out to be 37%; in test [8] it was 37%; in [2] it was 31%; in [3], 68%; in [7], 68%.

For the compound `CCOC(=O)C[n+]1cc(CO)c(/C=N/Nc2ncccn2)c(O)c1C`, the inhibition in test [5] came to 79%; in test [1] it was 72%; in test [3] it was 76%; in test [4], 79%.

As for `Cc1ncc(CO)c(/C=N/Nc2ncc(Cl)cc2Cl)c1O`, the inhibition was 79% in test [5], 72% in test [1], 78% in test [2] and 83% in [4].

As for `CCOC(=O)C[n+]1ccc(C(=O)N/N=C/c2cc(Cl)ccc2O)cc1`, the inhibition in [9] was 18%; in [10], 10%; in test [1], 81%; in test [11], 77%.

Turning to `Oc1c(Cl)cc(Cl)cc1/C=N/Nc1ccccn1`, the inhibition was 12% in test [12], 34% in [13], 82% in test [1] and 65% in test [14].

`Cc1ncc(CO)c(/C=N/NC(=O)c2ccnc3ccccc23)c1O`: the inhibition in test [9] worked out at 11%; in test [1], 81%; in test [15], 63%.

As for `C[n+]1ccccc1N/N=C/c1cc(Cl)cc(Cl)c1O`, the inhibition amounted to 8% in test [12], 34% in [13], 82% in test [16] and 58% in test [14].

With “1:2 Copper(II):1-[5'-Bromosalicylidene]-2-[isonicotinoyl]-hydrazine Formate Complex”, the inhibition in [5] came out at 22%; in test [1], 73%; in test [3], 28%; in test [4], 59%.

In test [2], `CC(=O)OCc1cnc(C)c(O)c1/C=N/Nc1ncccn1` came in with an inhibition of 30%.

`Cc1cc(O)nc(N/N=C/c2c(CO)cnc(C)c2O)n1`: the inhibition in [1] was 15%; in test [4] it was 0%.

With `Cc1c(O)c(/C=N/Nc2ncccn2)c(CO)c[n+]1C`, the inhibition in test [1] was 15%.

Turning to `Cc1ncc(CO)c(/C=N/Nc2nc(Cl)c(Cl)c(Cl)c2Cl)c1O`, the inhibition in [5] was found to be 25%; in test [1], 72%; in [7] it was 18%; in [4], 43%.

`Cc1ncc(CO)c(/C=N/NC(=O)c2cc[n+](C)cc2)c1O` showed an inhibition in [5] of 0%.

`CCOC(=O)C[n+]1cc(CO)c(/C=N/Nc2ccccn2)c(O)c1C`: the inhibition in [1] was found to be 15%.

As to `Cc1ncc(CO)c(/C=N/Nc2[nH]cnc3ncnc2-3)c1O`, the inhibition in test [12] is 18%; in test [13] it was 21%; in [1], 81%; in [14], 72%.

With `C[n+]1ccc(C(=O)N/N=C/c2cc(Cl)cc(Cl)c2O)cc1`, the inhibition in test [5] was determined as 0%.

For `Cc1ncc(CO)c(/C=N/Nc2ccccn2)c1O`, the inhibition in [5] is 72%; in [17], 15%.

With “Copper(II)-Chelate of 1-[Pyridoxylidene]-2-[2'-pyrimidyl]-hydrazine Sulfate”, the inhibition in test [8] is 37%; in [1], 73%; in [2] it was 38%; in test [3] it was 78%; in [4], 86%.

The compound `Cc1ncc(CO)c(/C=N/Nc2nnc(N/N=C/c3c(CO)cnc(C)c3O)c3ccccc23)c1O` returned an inhibition in test [2] of 0%.

For the origin of these results see ChEMBL document CHEMBL1132415, “Domain-structured N1,N2-derivatized hydrazines as inhibitors of ribonucleoside diphosphate reductase: redox-cycling considerations” (J Med Chem, 1999).
